ChEMBL document CHEMBL1128204, “Novel non-nucleoside inhibitors of human immunodeficiency virus type 1 (HIV-1) reverse transcriptase. 4. 2-Substituted dipyridodiazepinones as potent inhibitors of both wild-type and cysteine-181 HIV-1 reverse transcriptase enzymes” (J Med Chem, 1995)
pIC50: −log10 of the molar value.

Experiments:
[1] = target: Human immunodeficiency virus type 1 reverse transcriptase (Human immunodeficiency virus 1, UniProt Q72547); experiment: Inhibitory concentration against HIV-1 wild type Reverse transcriptase (RT)
[2] = target: Human immunodeficiency virus type 1 reverse transcriptase (Human immunodeficiency virus 1, UniProt Q72547, Y181C); experiment: Inhibitory activity against HIV-1 Y181C Reverse transcriptase (RT)
Procedure, shortened: (§1)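 The enzyme was either p66/p51 heterodimer purified to near homogeneity or crude E. coli lysate containing the mutant RT. Inhibitory concentration was measured in an RT enzyme assay.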

C8166 = experiment: Inhibitory concentration against cell culture of Human T-cell line c8166 infected with HIV-1 IIIB strain was determined; format: functional, cell-based
[3] = target: Human immunodeficiency virus type 1 reverse transcriptase (Human immunodeficiency virus 1, UniProt Q72547, E138K); experiment: Inhibitory concentration against mutant reverse transcriptase of E138K was determined which is in turn resistant to TSAO; procedure, shortened: as §1
[4] = target: Human immunodeficiency virus type 1 reverse transcriptase (Human immunodeficiency virus 1, UniProt Q72547, P236L); experiment: Inhibitory concentration against mutant reverse transcriptase of P236L was determined which is in turn resistant to BHAP; procedure, shortened: as §1
[5] = target: Human immunodeficiency virus type 1 reverse transcriptase (Human immunodeficiency virus 1, UniProt Q72547, K103N); experiment: Inhibitory concentration against mutant reverse transcriptase of K103N was determined which is in turn resistant to pyridinones; procedure, shortened: as §1
[6] = target: Human immunodeficiency virus type 1 reverse transcriptase (Human immunodeficiency virus 1, UniProt Q72547, L100I); experiment: Inhibitory concentration against mutant reverse transcriptase of L100I was determined which is in turn resistant TIBO; procedure, shortened: as §1

Compound	pIC50 [1]	pIC50 [2]	other results
CCN1c2ncccc2C(=O)N(C)c2ccc(=O)[nH]c21	6.33	< 6.00	
CCN1c2ncccc2C(=O)N(C)c2ccc(-c3cc[nH]c3)nc21	7.52	7.40	pIC50 (C8166): 7.40; pIC50 [3]: 7.15; pIC50 [4]: 6.89; pIC50 [5]: 7.30; pIC50 [6]: 6.39
CCN1c2ncccc2C(=O)N(C)c2ccc(-c3ccsc3)nc21	7.00	6.52	
CN1C(=O)c2cccnc2N(C2CC2)c2nc(Br)ccc21	7.52	5.68	
CCN1c2ncccc2C(=O)N(C)c2ccc(-c3cncs3)nc21	6.42	5.96	
CCN1c2ncccc2C(=O)N(C)c2ccc(-n3cccn3)nc21	6.51	6.25	
CCN1c2ncccc2C(=O)Nc2c(C)cc(C(C)(C)C)nc21	< 6.00	< 6.00	
CCN1c2ncccc2C(=O)N(C)c2ccc(-c3ccccc3OC)nc21	6.09	5.60	
CCN1c2ncccc2C(=O)N(C)c2ccc(-c3ccccc3)nc21	6.64	5.85	
CCN1c2ncccc2C(=O)N(C)c2ccc(N3CCCCC3)nc21	6.52	< 6.00	
CCN1c2ncccc2C(=O)N(C)c2ccc(-c3ccc(O)cc3)nc21	7.15	6.57	pIC50 (C8166): 6.52; pIC50 [3]: 7.22; pIC50 [4]: 9.00; pIC50 [5]: 8.00; pIC50 [6]: 6.30
CCN1c2ncccc2C(=O)N(C)c2ccc(NC)nc21	6.72	6.15	
CCN1c2ncccc2C(=O)Nc2c(C)cc(N3CCSCC3)nc21	6.82	< 6.00	
CCN1c2ncccc2C(=O)Nc2c(C)cc(SC)nc21	7.70	< 6.00	
CCN1c2ncccc2C(=O)N(C)c2ccc(-c3cccc(N)c3)nc21		6.25	
CCN1c2ncccc2C(=O)N(C)c2ccc(-c3ccccn3)nc21	6.74	5.80	
CCN1c2ncccc2C(=O)N(C)c2ccc(-c3cnc[nH]3)nc21	5.43	6.13	
CCN1c2ncccc2C(=O)N(C)c2ccc(-c3ncco3)nc21	6.66	6.09	
CCN1c2ncccc2C(=O)Nc2c(C)ccnc21	7.40	5.74	
CCN1c2ncccc2C(=O)Nc2c(C)cc(N3CCC(O)C3)nc21 (stereo unspecified)	7.40	< 6.00	
CCNc1ccc2c(n1)N(CC)c1ncccc1C(=O)N2C	6.64	5.89	
CCN1c2ncccc2C(=O)N(C)c2ccc(-c3ccc(O)nc3)nc21	5.96	< 6.00	
CCN1c2ncccc2C(=O)N(C)c2ccc(-c3ccc(OC)nc3)nc21	5.92	5.52	

Compound	pIC50 [1]	pIC50 [2]	other results
CCN1c2ncccc2C(=O)N(C)c2ccc(-c3ncc[nH]3)nc21	6.89	6.72	
CCN1c2ncccc2C(=O)Nc2c(C)cc(NCCCO)nc21	7.05	< 6.00	
CCN1c2ncccc2C(=O)N(C)c2ccc(-c3cn[nH]c3)nc21	7.70	7.22	pIC50 (C8166): 7.40; pIC50 [3]: 7.30; pIC50 [4]: 6.89; pIC50 [5]: 7.10; pIC50 [6]: 5.60
CCN1c2ncccc2C(=O)N(C)c2ccc(-c3cc[nH]n3)nc21	6.41	6.54	
Cc1cc(C)c2c(n1)N(C1CC1)c1ncccc1C(=O)N2	7.15	5.92	
CN1C(=O)c2cccnc2N(C2CC2)c2nc(-c3cn[nH]c3)ccc21	7.22	7.30	pIC50 (C8166): 6.92; pIC50 [3]: 6.34; pIC50 [4]: 6.47; pIC50 [5]: 6.38; pIC50 [6]: 5.82
CCc1cc(C)c2c(n1)N(CC)c1ncccc1C(=O)N2	7.05	5.77	
CCN1c2ncccc2C(=O)N(C)c2ccc(-c3ccco3)nc21	6.96	6.80	
CCN1c2ncccc2C(=O)Nc2c(C)cc(NCCO)nc21	7.05	< 6.00	
CCN1c2ncccc2C(=O)N(C)c2ccc(N3CCOCC3)nc21	6.40	< 6.00	
CCN1c2ncccc2C(=O)N(C)c2ccc(-c3ccc(N)nc3)nc21	7.30	6.59	pIC50 (C8166): 6.62; pIC50 [3]: 7.70; pIC50 [4]: 7.40; pIC50 [5]: 6.39; pIC50 [6]: 6.62
CN1C(=O)c2cccnc2N(C2CC2)c2nc(-c3cccnc3)ccc21	6.74	6.36	
CCN1c2ncccc2C(=O)Nc2c(C)cc(C(C)C)nc21	6.00	< 6.00	
CCN1c2ncccc2C(=O)N(C)c2ccc(Cl)nc21	7.10	6.68	pIC50 (C8166): 6.80; pIC50 [3]: 6.92; pIC50 [4]: 7.70; pIC50 [5]: 5.96
CCN1c2ncccc2C(=O)Nc2c(C)cc(N(C)CCO)nc21	8.00	< 6.00	
C#Cc1ccc2c(n1)N(CC)c1ncccc1C(=O)N2C	6.85	6.38	
CCN1c2ncccc2C(=O)N(C)c2ccc(-c3ccc(N)cc3)nc21	7.40	6.92	pIC50 (C8166): 6.26; pIC50 [3]: 7.22; pIC50 [4]: 6.59; pIC50 [5]: 6.59; pIC50 [6]: 6.24
CCN1c2ncccc2C(=O)N(C)c2ccc(-c3ccc(OC)cc3)nc21	5.85	5.49	
CCN1c2ncccc2C(=O)Nc2c(C)cc(Cl)nc21	8.00	6.10	
CCN1c2ncccc2C(=O)N(C)c2ccc(OC)nc21	7.40	6.22	
CCN1c2ncccc2C(=O)N(C)c2cccnc21		5.66	
CCN1c2ncccc2C(=O)N(C)c2ccc(-c3cccc(O)c3)nc21	7.00	6.74	
CCN1c2ncccc2C(=O)N(C)c2ccc(-c3nccs3)nc21	7.00	6.62	

Compound	pIC50 [1]	pIC50 [2]	other results
CN1C(=O)c2cccnc2N(C2CC2)c2nc(Cl)ccc21		6.04	
CCN1c2ncccc2C(=O)N(C)c2ccc(-c3ccc[nH]3)nc21	7.15	7.15	
CCN1c2ncccc2C(=O)N(C)c2ccc(-n3cccc3)nc21	7.05	6.68	
CCN1c2ncccc2C(=O)N(C)c2ccc(C)nc21	6.92	5.92	
CCN1c2ncccc2C(=O)N(C)c2ccc(N)nc21	< 6.00	< 6.00	
CCN1c2ncccc2C(=O)Nc2c(C)cc(C)nc21	7.70	< 6.00	
CN1C(=O)c2cccnc2N(C2CC2)c2nc(-c3cc[nH]c3)ccc21	7.30	7.22	
CCN1c2ncccc2C(=O)N(C)c2ccc(-c3cnco3)nc21	6.96	6.25	
CCN1c2ncccc2C(=O)N(C)c2ccc(/C=C/C(N)=O)nc21	6.60	5.62	
CCN1c2ncccc2C(=O)N(C)c2ccc(/C=C/C(=O)OC)nc21	6.74	6.17	
CCN1c2ncccc2C(=O)N(C)c2ccc(-c3cccs3)nc21	6.85	6.38	
Cc1ccnc2c1NC(=O)c1cccnc1N2C1CC1 [NEVIRAPINE]			pIC50 (C8166): 7.40
Cc1cc(Cl)nc2c1NC(=O)c1cccnc1N2C1CC1	7.70	6.11	
COc1ccc2c(n1)N(C1CC1)c1ncccc1C(=O)N2C	6.92	5.96	
CCN1c2ncccc2C(=O)N(C)c2ccc(-c3cccc(OC)c3)nc21	6.82	6.68	
CCN1c2ncccc2C(=O)N(C)c2ccc(N3CC=CC3)nc21	7.52	6.19	
CCN1c2ncccc2C(=O)N(C)c2ccc(N3CCCC3)nc21	7.70	5.42	
CN1C(=O)c2cccnc2N(C2CC2)c2nc(-c3ccncc3)ccc21	6.82	6.49	
CCN1c2ncccc2C(=O)N(C)c2ccc(N(C)C)nc21	7.15	6.11	
CCN1c2ncccc2C(=O)Nc2c(C)cc(F)nc21	7.70	6.07	
C/C=C/Nc1ccc2c(n1)N(CC)c1ncccc1C(=O)N2C	6.41	< 6.00	
CCN1c2ncccc2C(=O)N(C)c2ccc(-c3ccoc3)nc21	7.40	6.96	
